RGS4 inh – inhibitors of human RGS4; P49798; HEK293 M3R/RGS4 inducible, Fluo-4 calcium flux; hits give high values; triggered by carbachol at its EC20; B-score at 10 µM; hit rate 0.45% among 310,000;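 active means B-score, a plate-corrected calcium signal, over three deviations above library mean, with baseline fluorescence within five deviations of library mean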;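 further: RGS4 expression induced by doxycycline in cells with stable M3 receptor; B-score is computed from the integrated fluorescence ratio over baseline after carbachol; higher B-score means a larger calcium signal and so more RGS4 inhibition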
Target sequence (P49798 whole entry, looked up): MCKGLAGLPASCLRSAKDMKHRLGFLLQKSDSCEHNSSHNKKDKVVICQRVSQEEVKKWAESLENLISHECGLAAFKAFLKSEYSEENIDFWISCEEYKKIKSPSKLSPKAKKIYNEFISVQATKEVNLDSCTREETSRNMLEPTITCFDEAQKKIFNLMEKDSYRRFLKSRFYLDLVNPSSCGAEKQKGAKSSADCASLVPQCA
MrgX1 antag – antagonists of human MrgX1 receptor | Q96LB2 | MRGX1-HEK293 calcium flux, Fluo-4, BAM8-22 antagonism; hits give low values | B-score at 10 µM | hit rate 1.3% among 310,000;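 active means calcium-response B-score plate-corrected more than 3 library SD below zero, starting fluorescence within 5 deviations, no agonist response on first addition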;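 further: peak minus trough fluorescence over baseline after final BAM8-22 challenge near maximal dose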
Target sequence (Q96LB2 whole entry, looked up): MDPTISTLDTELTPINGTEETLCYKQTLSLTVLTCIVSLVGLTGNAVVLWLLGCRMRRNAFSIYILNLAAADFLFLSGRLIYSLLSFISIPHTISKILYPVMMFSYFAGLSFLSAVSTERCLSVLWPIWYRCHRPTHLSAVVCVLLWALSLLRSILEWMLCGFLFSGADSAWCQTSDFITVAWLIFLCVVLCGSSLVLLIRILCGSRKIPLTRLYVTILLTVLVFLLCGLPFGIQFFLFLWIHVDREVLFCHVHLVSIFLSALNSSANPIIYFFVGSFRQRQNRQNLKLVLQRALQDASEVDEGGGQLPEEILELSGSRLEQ
MrgX1 allo act – allosterically activates human MrgX1 receptor signaling. Q96LB2. AID 588675. hit rate 0.63% among 310,000. B-score at 10 µM. MrgX1-HEK293, Fluo-4 calcium flux, FDSS; hits give high values;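 active means plate-corrected calcium response at least 3 library SD above typical, normal starting fluorescence, not activating the receptor alone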;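 further: compound read alongside a low EC10 to EC30 dose of BAM8-22 agonist; peak minus trough fluorescence over baseline measured at the second addition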
RGS4 pot – potentiators or activators of RGS4; B-score at 10 µM; HEK293 M3R/inducible RGS4, carbachol calcium flux Fluo4; hits give low values; AID 463111; hit rate 0.92% among 310,000;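 active means B-score of the integrated calcium signal more than 4 SD below the library mean, with starting fluorescence not abnormally high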;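 further: negative B-score means reduced calcium response which marks RGS4 activation or potentiation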
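System – HEK293 FlpIn-TREx cells, stable M3R, doxycycline-inducible RGS4 · Reagent – ECmax carbachol challenge · Times – compound preincubation 20 min at room temperature before agonist · Technique – Fluo4 fluorescence kinetic imaging of calcium · Measure – B score of integrated Fluo4 ratio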
MrgX1 agonist – human MrgX1 receptor agonism, primary screen. AID 588627. Q96LB2. MrgX1-HEK293 cells, Fluo-4 calcium fluorescence, agonist mode; hits give high values. hit rate 0.44% among 310,000. B-score at 10 µM;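 active means calcium response B-score plate-corrected fluorescence ratio at least 3 library SD, with starting fluorescence B-score inside 5 SD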
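Assay system: stable human MrgX1 HEK293 cell line. Quantity: 15,000 cells per well. Schedule: cells plated overnight, dye loaded 0.5 h 37 °C, 0.5 h room temperature. Detection: Fluo-4 NW calcium-flux fluorescence, kinetic read. Read-out basis: peak-minus-minimum fluorescence over baseline, converted to B scores. Control set: positive and negative control wells on each plate.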
A number is an active result; – = inactive; · = no result given. Only some compounds are listed: those with a hit (about 3.5% of all), similar ones and a draw of the others.

SMILES	RGS4 inh	MrgX1 antag	MrgX1 allo act	RGS4 pot	MrgX1 agonist
Cc1cccc(-c2cc(C(=O)N/N=C/c3cccnc3)c3ccccc3n2)c1	–	–	–	–	–
Oc1ccc(C=Nc2cccc3ccccc23)c(O)c1	–	–	–	–	–
O=C(Nc1cccc(-c2cccc(F)c2)c1)C1CCN(C2CCOCC2)CC1	–	–	–	–	–
COc1ccc(CN2[C@@H](CC(C)=O)c3ccc(/C=C/C(C)=O)cc3S2(=O)=O)cc1	–	–	–	–	–
OCCC1CN(Cc2ccc(Oc3ncccn3)cc2)CCN1C1CCCCC1 (stereo unspecified)	–	–	–	–	–
CSCCC(NS(=O)(=O)c1ccc(Br)cc1)C(=O)OCC(=O)NC1CC1 (stereo unspecified)	–	–	–	–	–
O=C(Nc1cccc2cccnc12)c1ccc(Br)cc1Br	–	–	–	–	–
Clc1ccc(-c2cc3ccccc3nc2N2CCCC2)cc1	–	–	–	–	–
CCN(Cc1ccccc1)S(=O)(=O)c1ccc(C(=O)N(CCCN(C)C)c2nc3c(C)c(C)ccc3s2)cc1	–	-6.7	–	–	–
COc1ccc(NC(=O)N2CCN(c3nc(-c4cccc(OC)c4)cs3)CC2)cc1	–	–	–	-6.99	–
CC1=N/C(=C\c2ccccc2Cl)C(=O)O1	–	–	–	–	–
COc1cc([N+](=O)[O-])ccc1NC(=O)Nc1cccnc1	–	–	–	–	–
O=C(C[n+]1cccc(Br)c1)c1ccc(-c2ccccc2)cc1	–	–	–	-7	–
Cc1sc2nc(CSC(C)C(=O)N3CCOCC3)[nH]c(=O)c2c1C (stereo unspecified)	–	–	–	–	–
CCOC(=O)C1=NN(c2ccc(Cl)cc2)C(c2ccccc2)CC1=O (stereo unspecified)	–	-7.8	–	–	–
COc1cccc2c1OCC(C(=O)Nc1nccs1)=C2	–	–	–	–	28
Cc1cc(C)cc(NC(=O)C(OC(=O)c2ccc([N+](=O)[O-])o2)c2ccccc2)c1 (stereo unspecified)	–	-6.63	–	–	–
O=C1OCC2=C1C(c1ccc(F)cc1)CC(=O)N2c1ccccc1 (stereo unspecified)	–	–	–	-7.7	–
Cc1ccc(-n2c3nc(=O)n(C)c(=O)c-3cc3ccccc32)cc1	–	–	–	-8.04	–
O=C1CCCCCCC1Sc1ccccc1[N+](=O)[O-] (stereo unspecified)	–	–	15	–	–
O=C(COC(=O)c1ccc2ccccc2c1)Nc1ncc(C(F)(F)F)cc1Cl	–	–	–	–	–
COC(=O)CC1=C(C(=O)OC)C(c2cccc(OCC(N)=O)c2)C(C#N)=C(N)O1 (stereo unspecified)	–	–	–	–	34
Cc1ccc(C)c(N2CCN(C(=O)CCCN3C(=S)NC(C)(C)CC3C)CC2)c1 (stereo unspecified)	–	-4.62	–	–	–
Cc1nc2ccc3nc(NC(=O)c4ccc5c(c4)OCCO5)sc3c2s1	–	–	–	–	–
CC(CN1CCOCC1)OC(=O)C(C)(c1ccccc1)c1ccccc1 (stereo unspecified)	–	–	–	–	–
SMILES	RGS4 inh	MrgX1 antag	MrgX1 allo act	RGS4 pot	MrgX1 agonist
COc1ccc(C2NC(=O)NC(O)(C(F)(F)F)C2C(=O)c2ccc(C)cc2)cc1 (stereo unspecified)	–	–	–	-7.56	–
Cc1ccc(C(=O)N2CCN(S(=O)(=O)N3CCCCC3)CC2)cc1	–	–	–	–	–
O=C(CSCc1ccccc1)N/N=C/c1ccccc1OCc1ccccc1	–	-5.42	–	–	–
CCOc1ccc(C(=O)NCC(=O)NCC(c2ccc(OC)cc2)N2CCOCC2)cc1OCC (stereo unspecified)	–	–	–	–	–
CCCCCn1nc(C)c(/C=N/NC(=O)c2ccoc2C)c1C	–	–	–	–	–
Cc1nn(C)cc1C1C2=C(CC(C)(C)CC2=O)N(c2ccccc2)C2=C1C(=O)CC(C)(C)C2	–	–	–	–	–
CN(Cc1ccon1)C(=O)C1CCC(=O)N(CCc2ccc(Cl)cc2)C1 (stereo unspecified)	–	·	·	–	·
CC(C)[C@@H]1CC[C@@H](C)C[C@H]1OC(=O)C[n+]1cc(-c2ccc(Cl)cc2)n2c1CCCCC2	–	-7.43	–	–	–
Cc1ccc(S(=O)(=O)N2[C@@H](c3ccc(F)cc3)C(C(=O)O)=CC[C@H]2c2ccc3c(c2)OCO3)cc1	·	–	9.47	·	–
CCCCC(=O)Nc1ccc2c(c1)nc(CCNC(=O)c1ccco1)n2C	–	–	–	–	–
Cc1ccc(S(=O)(=O)N2[C@@H](c3ccc(Cl)cc3)C(C(=O)O)=CC[C@H]2c2ccc(Cl)c(Cl)c2)cc1	·	-5.1	–	·	–
Cc1cc(C)nc(/N=C(\N)Nc2ccc([N+](=O)[O-])cc2)n1	–	–	–	–	–
NC(=O)[C@@H]1CCNc2c(I)cc([N+](=O)[O-])cc2C(=O)N[C@@H](CCC(=O)O)C(=O)N[C@@H](CO)C(=O)N1	·	-6.49	–	·	–
CN1/C(=C/C=C(/C#N)C(N)=O)C(C)(C)c2ccccc21	–	–	–	–	32.8
CCCOC(=O)c1ccc(NC(=O)C2C3C=CC(O3)C2C(=O)O)cc1 (stereo unspecified)	–	–	7.9	–	–
CC(=O)c1ccc(S(=O)(=O)N2CCN(C(=O)CSC(=S)N3CCCC3)CC2)cc1	–	–	–	–	–
C/C(=N\O)c1cc(Cl)ccc1O	–	–	–	–	–
Nc1ncnc(Oc2cccc3cccnc23)c1[N+](=O)[O-]	–	-5	–	–	–
Cc1c(Cl)cccc1NC(=O)CCN1CCC(C(N)=O)CC1	–	–	–	–	–
Cn1nccc1C(=O)N1CCOCC1	–	–	–	–	–
COc1ccc(CCNc2oc(COc3ccccc3Cl)nc2C#N)cc1OC	–	–	–	-7.3	–
Cc1cccc(NC(=O)C2C3CCC4C(CCC32)C4(Cl)Cl)c1 (stereo unspecified)	–	–	–	–	–
Cc1ccc2nc(/C(C#N)=C/c3ccccc3C(=O)O)[nH]c2c1	–	–	–	–	–
C/C(=N\OC(=O)Nc1ccccc1)c1cnn(-c2cc(C(F)(F)F)cc(C)n2)c1C	–	–	–	–	–
CCN(Cc1ccccc1)S(=O)(=O)c1ccc(C(=O)N(CCCN(C)C)c2nc3cc4c(cc3s2)OCO4)cc1	–	–	–	-7.5	–
COc1cc(-c2nc(=S)[nH][nH]2)cc(OC)c1OC	–	–	–	–	–
COC(=O)c1cc(=O)n2c(-c3ccccc3)csc2n1	–	–	–	–	–
CCOc1ccc(NC(=O)NNC(=O)COc2ccc3ccccc3c2)cc1	–	-6.7	–	–	–
